# From ChEMBL document CHEMBL1152304, “Alteration of the bis-tetrahydrofuran core stereochemistries in asimicin can affect the cytotoxicity” (J Med Chem, 2008)
# Tests used:
# [1] = tested on: L1210; assay: Cytotoxicity against mouse L1210 cells at 30 ug by disk diffusion assay; format: functional
# Method in brief: (§1)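 15 µL of sample dried overnight on 6.5 mm filter disk. Disk placed near edge of 60 mm dish of cells plated in soft agar, incubated 7-10 days. Zone of inhibition measured from disk edge to start of normal-sized colony formation, disk diameter taken as 200 units. Overly toxic samples diluted 1:4 or 1:10 and retested.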
# [2] = tested on: L1210; assay: Cytotoxicity against mouse L1210 cells at 3 ug by disk diffusion assay; format: functional; method in brief: as §1
# [3] = tested on: L1210; assay: Cytotoxicity against mouse L1210 cells at 0.3 ug by disk diffusion assay; format: functional; method in brief: as §1
# [4] = tested on: MC-38; assay: Cytotoxicity against mouse Colon 38 cells at 30 ug by disk diffusion assay; format: functional; method in brief: as §1
# [5] = tested on: MC-38; assay: Cytotoxicity against mouse Colon 38 cells at 3 ug by disk diffusion assay; format: functional; method in brief: as §1
# [6] = tested on: MC-38; assay: Cytotoxicity against mouse Colon 38 cells at 0.3 ug by disk diffusion assay; format: functional; method in brief: as §1
# [7] = tested on: HCT-116; assay: Cytotoxicity against human HCT116 cells at 30 ug by disk diffusion assay; format: functional; method in brief: as §1
# [8] = Cytotoxicity against human H125M cells at 30 ug by disk diffusion assay; format: functional; method in brief: as §1
# [9] = tested on: CCRF-CEM; assay: Cytotoxicity against human CEM cells at 30 ug by disk diffusion assay; format: functional; method in brief: as §1
# [10] = Cytotoxicity against human CFU-GM cells at 30 ug by disk diffusion assay; format: functional; method in brief: as §1
# [11] = Cytotoxicity against human CFU-GM cells at 3 ug by disk diffusion assay; format: functional; method in brief: as §1
# [12] = Cytotoxicity against human CFU-GM cells at 0.3 ug by disk diffusion assay; format: functional; method in brief: as §1
# [13] = Inhibition of bovine heart mitochondrial complex1 activity; design: species or system Bos taurus
# Method in brief: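 Bovine heart submitochondrial particles, 15 µg/mL, in 0.25 M sucrose, 1 mM MgCl2, 50 mM phosphate pH 7.5. Inhibitor added at various concentrations and equilibrated 5 min. Reaction started with 150 µM NADH and followed spectrophotometrically at 340 nm. IC50 derived.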
# [14] = tested on: L1210; assay: Cytotoxicity against mouse L1210 cells at 60 ug by disk diffusion assay; format: functional; method in brief: as §1
# [15] = tested on: L1210; assay: Cytotoxicity against mouse L1210 cells at 15 ug by disk diffusion assay; format: functional; method in brief: as §1
# [16] = tested on: L1210; assay: Cytotoxicity against mouse L1210 cells at 3.75 ug by disk diffusion assay; format: functional; method in brief: as §1
# [17] = tested on: MC-38; assay: Cytotoxicity against mouse Colon 38 cells at 15 ug by disk diffusion assay; format: functional; method in brief: as §1
# [18] = tested on: MC-38; assay: Cytotoxicity against mouse Colon 38 cells at 3.75 ug by disk diffusion assay; format: functional; method in brief: as §1
# [19] = tested on: HCT-116; assay: Cytotoxicity against human HCT116 cells at 60 ug by disk diffusion assay; format: functional; method in brief: as §1
# [20] = Cytotoxicity against human H125M cells at 60 ug by disk diffusion assay; format: functional; method in brief: as §1
# [21] = tested on: CCRF-CEM; assay: Cytotoxicity against human CEM cells at 60 ug by disk diffusion assay; format: functional; method in brief: as §1
# [22] = Cytotoxicity against human CFU-GM cells at 60 ug by disk diffusion assay; format: functional; method in brief: as §1
# [23] = Cytotoxicity against human CFU-GM cells at 15 ug by disk diffusion assay; format: functional; method in brief: as §1
# [24] = Cytotoxicity against human CFU-GM cells at 3.75 ug by disk diffusion assay; format: functional; method in brief: as §1
# [25] = tested on: MC-38; assay: Cytotoxicity against mouse Colon 38 cells at 60 ug by disk diffusion assay; format: functional; method in brief: as §1
# [26] = tested on: HCT-116; assay: Cytotoxicity against human HCT116 cells; format: functional, cell-based
# [27] = tested on: HCT-116; assay: Cytotoxicity against human HCT116 cells assessed as surviving fraction at 0.001 ug/ml after 24 hrs; format: functional
# Method in brief: (§2)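 HCT-116 cells exposed to drug at 0.001-10 µg/mL for 2 h, 24 h or continuously (168 h). Surviving clonogenic cells counted. 90% kill (S10) used as comparison point.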
# [28] = tested on: HCT-116; assay: Cytotoxicity against human HCT116 cells assessed as surviving fraction at 0.01 ug/ml after 24 hrs; format: functional; method in brief: as §2
# [29] = tested on: HCT-116; assay: Cytotoxicity against human HCT116 cells assessed as surviving fraction at 0.1 ug/ml after 24 hrs; format: functional; method in brief: as §2
# [30] = tested on: HCT-116; assay: Cytotoxicity against human HCT116 cells assessed as surviving fraction at 0.0001 ug/ml after 168 hrs; format: functional
# [31] = tested on: HCT-116; assay: Cytotoxicity against human HCT116 cells assessed as surviving fraction at 0.001 ug/ml after 168 hrs; format: functional; method in brief: as §2
# [32] = tested on: HCT-116; assay: Cytotoxicity against human HCT116 cells assessed as surviving fraction at 0.01 ug/ml after 168 hrs; format: functional; method in brief: as §2
# [33] = tested on: HCT-116; assay: Cytotoxicity against human HCT116 cells assessed as surviving fraction at 0.1 ug/ml after 168 hrs; format: functional; method in brief: as §2
# [34] = tested on: L1210; assay: Cytotoxicity against mouse L1210 cells at 0.94 ug by disk diffusion assay; format: functional; method in brief: as §1
# [35] = tested on: MC-38; assay: Cytotoxicity against mouse Colon 38 cells at 0.94 ug by disk diffusion assay; format: functional; method in brief: as §1
# [36] = tested on: HCT-116; assay: Cytotoxicity against human HCT116 cells at 15 ug by disk diffusion assay; format: functional; method in brief: as §1
# [37] = Cytotoxicity against human H125M cells at 15 ug by disk diffusion assay; format: functional; method in brief: as §1
# [38] = tested on: CCRF-CEM; assay: Cytotoxicity against human CEM cells at 15 ug by disk diffusion assay; format: functional; method in brief: as §1
# [39] = Cytotoxicity against human CFU-GM cells at 0.94 ug by disk diffusion assay; format: functional; method in brief: as §1
# [40] = tested on: HCT-116; assay: Cytotoxicity against human HCT116 cells assessed as surviving fraction at 1 ug/ml after 2 hrs; format: functional; method in brief: as §2
# [41] = tested on: HCT-116; assay: Cytotoxicity against human HCT116 cells assessed as surviving fraction at 10 ug/ml after 2 hrs; format: functional; method in brief: as §2
# [42] = tested on: HCT-116; assay: Cytotoxicity against human HCT116 cells assessed as surviving fraction at 1 ug/ml after 24 hrs; format: functional; method in brief: as §2
# [43] = tested on: HCT-116; assay: Cytotoxicity against human HCT116 cells assessed as surviving fraction at 10 ug/ml after 24 hrs; format: functional; method in brief: as §2
# [44] = tested on: HCT-116; assay: Cytotoxicity against human HCT116 cells assessed as surviving fraction at 1 ug/ml after 168 hrs; format: functional; method in brief: as §2
# [45] = tested on: HCT-116; assay: Cytotoxicity against human HCT116 cells assessed as surviving fraction at 10 ug/ml after 168 hrs; format: functional; method in brief: as §2
# [46] = tested on: HCT-116; assay: Cytotoxicity against human HCT116 cells assessed as surviving fraction at 0.0001 ug/ml after 2 hrs; format: functional
# [47] = tested on: HCT-116; assay: Cytotoxicity against human HCT116 cells assessed as surviving fraction at 0.001 ug/ml after 2 hrs; format: functional; method in brief: as §2
# [48] = tested on: HCT-116; assay: Cytotoxicity against human HCT116 cells assessed as surviving fraction at 0.01 ug/ml after 2 hrs; format: functional; method in brief: as §2
# [49] = tested on: HCT-116; assay: Cytotoxicity against human HCT116 cells assessed as surviving fraction at 0.1 ug/ml after 2 hrs; format: functional; method in brief: as §2
# [50] = tested on: HCT-116; assay: Cytotoxicity against human HCT116 cells assessed as surviving fraction at 0.0001 ug/ml after 24 hrs; format: functional
smiles,measurement,setting,value
CCCCCCCCCC[C@@H](O)[C@@H]1CC[C@@H]([C@@H]2CC[C@H]([C@H](O)CCCCCCCCCC[C@@H](O)CC3=C[C@H](C)OC3=O)O2)O1,inhibition zone (IZ),[1],250 Zone units
same,inhibition zone (IZ),[2],150 Zone units
same,inhibition zone (IZ),[3],50 Zone units
same,inhibition zone (IZ),[4],750 Zone units
same,inhibition zone (IZ),[5],750 Zone units
same,inhibition zone (IZ),[6],500 Zone units
same,inhibition zone (IZ),[7],600 Zone units
same,inhibition zone (IZ),[8],600 Zone units
same,inhibition zone (IZ),[9],200 Zone units
same,inhibition zone (IZ),[10],650 Zone units
same,inhibition zone (IZ),[11],550 Zone units
same,inhibition zone (IZ),[12],500 Zone units
same,IC50,[13],3 nM
CCCCCCCCCC[C@@H](O)[C@H]1CC[C@@H]([C@@H]2CC[C@H]([C@@H](O)CCCCCCCCCC[C@@H](O)CC3=C[C@H](C)OC3=O)O2)O1,inhibition zone (IZ),[14],200 Zone units
same,inhibition zone (IZ),[15],300 Zone units
same,inhibition zone (IZ),[16],150 Zone units
same,inhibition zone (IZ),[17],800 Zone units
same,inhibition zone (IZ),[18],650 Zone units
same,inhibition zone (IZ),[19],550 Zone units
same,inhibition zone (IZ),[20],500 Zone units
same,inhibition zone (IZ),[21],150 Zone units
same,inhibition zone (IZ),[22],350 Zone units
same,inhibition zone (IZ),[23],250 Zone units
same,inhibition zone (IZ),[24],100 Zone units
same,inhibition zone (IZ),[25],600 Zone units
same,IC50,[13],2.5 nM
same,IC50,[26],5.6 nM
CCCCCCCCCC[C@@H](O)[C@H]1CC[C@H]([C@H]2CC[C@H]([C@@H](O)CCCCCCCCCC[C@@H](O)CC3=C[C@H](C)OC3=O)O2)O1,inhibition zone (IZ),[14],400 Zone units
same,inhibition zone (IZ),[15],400 Zone units
same,inhibition zone (IZ),[16],50 Zone units
same,inhibition zone (IZ),[17],750 Zone units
same,inhibition zone (IZ),[18],650 Zone units
same,inhibition zone (IZ),[19],600 Zone units
same,inhibition zone (IZ),[20],250 Zone units
same,inhibition zone (IZ),[21],100 Zone units
same,inhibition zone (IZ),[22],600 Zone units
same,inhibition zone (IZ),[23],100 Zone units
same,inhibition zone (IZ),[24],0 Zone units
same,inhibition zone (IZ),[25],800 Zone units
same,IC50,[13],3.3 nM
same,IC50,[26],27 nM
CCCCCCCCCCC(O)C1CCC(C2CCC(C(O)CCCCCCCC[C@H](O)CC3=C[C@@H](C)OC3=O)O2)O1 (stereo partly specified) [ASIMICIN],Activity,[27],0.88
same,Activity,[28],0.73
same,Activity,[29],0.54
same,Activity,[30],0.66
same,Activity,[31],0.001
same,Activity,[32],0.001
same,Activity,[33],0.001
same,inhibition zone (IZ),[14],600 Zone units
same,inhibition zone (IZ),[15],200 Zone units
same,inhibition zone (IZ),[16],400 Zone units
same,inhibition zone (IZ),[34],150 Zone units
same,inhibition zone (IZ),[17],900 Zone units
same,inhibition zone (IZ),[18],950 Zone units
same,inhibition zone (IZ),[35],650 Zone units
same,inhibition zone (IZ),[36],600 Zone units
same,inhibition zone (IZ),[37],300 Zone units
same,inhibition zone (IZ),[38],200 Zone units
same,inhibition zone (IZ),[22],600 Zone units
same,inhibition zone (IZ),[23],300 Zone units
same,inhibition zone (IZ),[24],500 Zone units
same,inhibition zone (IZ),[39],0 Zone units
same,Activity,[40],0.8
same,Activity,[41],0.66
same,Activity,[42],0.48
same,Activity,[43],0.12
same,Activity,[44],0.001
same,Activity,[45],0.001
same,inhibition zone (IZ),[25],800 Zone units
same,IC50,[13],1.2 nM
same,IC50,[26],0.51 nM
same,Activity,[46],0.97
same,Activity,[47],0.94
same,Activity,[48],0.8
same,Activity,[49],0.98
same,Activity,[50],1
